This note sets out measurements from ChEMBL document CHEMBL3244108, “Potential antitumor agents. Some sulfur-substituted derivatives of alpha- and beta-2'-deoxythioguanosine” (J Med Chem, 1977).

Some results are limits rather than exact numbers.

Data set [1] has as its system L1210. Briefly: Antitumor activity in mouse L1210 cells allografted in mouse assessed as increase in survival time at optimal dose administered as single dose relative to control. The data set is classed as functional. In short, it runs like this: (§1)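 Mouse leukemia survival test run under standard National Cancer Institute protocols. T/C = (treated-animal average survival time / control-animal average survival time) × 100%. Optimum dose is expressed as mg/kg/dose. T/C data were duplicated in separate experiments except where a footnote states that confirmation was not run.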

The species entered for data set [2] is Mus musculus. The data set can be described thus: Acute toxicity in mouse. The settings on record: in vivo. Format: organism-based.
The subject of data set [3] is L1210. Briefly: Antitumor activity in mouse L1210 cells allografted in mouse assessed as increase in survival time at 400 mg/kg administered as single dose relative to control. Format: functional. A digest of the protocol: as §1
Data set [4] has as its system L1210. Briefly: Antitumor activity in mouse L1210 cells allografted in mouse assessed as increase in survival time at optimal dose administered qd on days 1 to 5 of challenge relative to control. Format: functional. A digest of the protocol: as §1
Data set [5] deals with L1210. Briefly: Inhibition of RNA synthesis in mouse L1210 cells assessed as inhibition of tritiated uridine incorporation into nucleic acids. The data set is classed as functional. The settings on record: read-out: ED50 (the source's name). In short, it runs like this:
(§2)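 Cultured L1210 cells were labeled with tritiated thymidine (DNA) or tritiated uridine (RNA), and label incorporation into the isolated nucleic acids was measured. The ED50 is the drug concentration that inhibits this incorporation by 50%. Other details are referenced to earlier work.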

Data set [6] deals with L1210. The data set can be described thus: Inhibition of DNA synthesis in mouse L1210 cells assessed as inhibition of tritiated thymidine incorporation into nucleic acids. The settings on record: read-out: ED50 (the source's name). Format: functional. A digest of the protocol: as §2
The test system of data set [7] is P388. The data set can be described thus: Antitumor activity in mouse P388 cells allografted in mouse assessed as increase in survival time at optimal dose administered qd on days 1 to 9 of challenge relative to control. The data set is classed as functional. A digest of the protocol: as §1
Data set [8] deals with L1210. Briefly: Antitumor activity in mouse L1210 cells allografted in mouse assessed as increase in survival time at optimal dose administered qd on days 1 to 9 of challenge relative to control. The data set is classed as functional. A digest of the protocol: as §1
Data set [9] concerns L1210. Briefly: Antitumor activity in mouse L1210 cells allografted in mouse assessed as increase in survival time at optimal dose administered qd on days 1 to 16 of challenge relative to control. The data set is classed as functional. In short, it runs like this: as §1

Regarding `Nc1nc(SCc2ccccc2)c2ncn([C@H]3C[C@H](O)[C@@H](CO)O3)c2n1`, the T/C (commonly the result in the treated group divided by that in the control group, in per cent) is 172% in data set [1] and 157% in [3]. The Activity result in data set [2] is listed as “Non-toxic”.

With `Cn1cnc([N+](=O)[O-])c1Sc1nc(N)nc2c1ncn2[C@@H]1C[C@H](O)[C@@H](CO)O1`, the values for the T/C in data set [4] and in [7] were 137% and below 125%, respectively. The EC50 in data set [5] and in [6] was above 100 µM throughout. Besides, in data set [2], the Activity result is reported as “Non-toxic”.

Consider `C=CCSc1nc(N)nc2c1ncn2[C@H]1C[C@H](O)[C@@H](CO)O1`, for which the T/C in data set [4] worked out at 179%; in data set [7], 181%. Further, the results for the EC50 in [5] and in data set [6] were 3 µM and 5.5 µM, respectively. Further, the Activity entry in data set [2] is listed as “Non-toxic”.

For `Nc1nc2c(ncn2[C@H]2C[C@H](O)[C@@H](CO)O2)c(=S)[nH]1` [ATEGANOSINE], the figures for the T/C in data set [8], in [4] and in data set [7] were 208%, 219% and 138%, respectively. Besides, the EC50 in data set [5] was 50 µM; in data set [6], above 100 µM.

Take `CC(=O)OC[C@H]1O[C@H](n2cnc3c(=S)[nH]c(N)nc32)C[C@@H]1OC(C)=O`: in data set [4], the T/C is reported as below 125%.

For `CSc1nc(NC(C)=O)nc2c1ncn2[C@H]1C[C@H](O)[C@@H](CO)O1`, the T/C in [4] is reported as below 125%. Also, the Activity entry in data set [2] is recorded as “Non-toxic”.

In the case of `C=CCSc1nc(N)nc2c1ncn2[C@@H]1C[C@H](O)[C@@H](CO)O1`, the T/C in [4] and in data set [7] was below 125% in each case. For the same molecule, the EC50 in [5] and in data set [6] was above 100 µM throughout. The Activity result in data set [2] is listed as “Non-toxic”.

Turning to `Cn1cnc([N+](=O)[O-])c1Sc1nc(N)nc2c1ncn2[C@H]1C[C@H](O)[C@@H](CO)O1`, the figures for the T/C in [4] and in [7] were 173% and 161%, respectively. Further, the EC50 in data set [5] stood at 11 µM; in data set [6], 25 µM. The Activity result in [2] was “Non-toxic”.

Consider `Nc1nc(SCc2ccccc2)c2ncn([C@@H]3C[C@H](O)[C@@H](CO)O3)c2n1`, for which the T/C in data set [4] worked out at 144%. In [2], the Activity result is “Non-toxic”.

In the case of `CSc1nc(N)nc2c1ncn2[C@@H]1C[C@H](O)[C@@H](CO)O1`, the T/C in data set [4] and in [7] was below 125% each time. Moreover, the EC50 in data set [5] and in data set [6] was above 100 µM in each case. Moreover, the Activity entry in data set [2] is on record as “Non-toxic”.

Turning to `Cc1cccc(CSc2nc(N)nc3c2ncn3[C@H]2C[C@H](O)[C@@H](CO)O2)n1`, the T/C was 153% in data set [4] and below 125% in data set [7]. In addition, the EC50 in data set [5] was found to be 31 µM; in data set [6], 64 µM. Besides, the Activity result in data set [2] is recorded as “Non-toxic”.

Regarding `CC(=O)OC[C@H]1O[C@@H](n2cnc3c(=S)[nH]c(N)nc32)C[C@@H]1OC(C)=O`, the values for the T/C in data set [4] and in [7] were 156% and 174%, respectively.

As for `CSc1nc(N)nc2c1ncn2[C@H]1C[C@H](O)[C@@H](CO)O1`, the T/C in data set [4] came to 128%. The values for the EC50 in data set [5] and in [6] were 24 µM and 27 µM, respectively. Further, the Activity entry in [2] is “Non-toxic”.

For `Nc1nc2c(ncn2[C@@H]2C[C@H](O)[C@@H](CO)O2)c(=S)[nH]1`, the T/C in [9] is listed as 174%; in [4] it was 161%; in data set [7], 168%. In addition, the EC50 in data set [5] and in [6] was above 100 µM throughout.

For the molecule `Cc1cccc(CSc2nc(N)nc3c2ncn3[C@@H]2C[C@H](O)[C@@H](CO)O2)n1`, the T/C in data set [4] and in [7] was below 125% in each case. In addition, the EC50 in [5] turned out to be 72 µM; in [6], 79 µM. Besides, in data set [2], the Activity result is “Non-toxic”.
